{"data": "Assay results gathered from unrelated publications", "SLC22A1": "Solute carrier family 22 member 1 (SLC22A1, Homo sapiens, UniProt O15245)", "note": "Compare with care: the assays were run in different laboratories."}
{"SMILES": "C[C@@]12COCO[C@@H]1CC[C@]1(C)[C@@H]2CC[C@@H]2CN(Cc3ccccc3)[C@@H](C3=CCOC3=O)C[C@H]21", "tested on": "MRC5", "assay": "cell growth or viability, ATP luminescence", "conditions": "25 µM, 72 h", "quantity": "cell death", "value": "-1.2%"}
{"SMILES": "CN(C(=O)n1cnc(-c2ccc[n+]([O-])c2)c1)C1CCCCC1", "tested on": "SLC22A1", "assay": "transporter uptake, inhibitor", "test system": "CHO", "conditions": "1 µg/mL", "quantity": "inhibition", "value": "13%"}
{"SMILES": "COc1ccc(CN2C[C@H]3CC[C@@H]4[C@](C)(CO)[C@H](O)CC[C@@]4(C)[C@@H]3C[C@@H]2C2=CCOC2=O)cc1", "tested on": "MRC5", "assay": "cell growth or viability, ATP luminescence", "conditions": "25 µM, 72 h", "quantity": "cell death", "value": "-1.8%"}
{"SMILES": "O=C(O)CSc1nnc(Br)n1-c1ccc(C2CC2)c2ccccc12", "tested on": "SLC22A1", "assay": "transporter uptake, inhibitor", "test system": "MDCK-II", "conditions": "30 µM, 5 min", "quantity": "inhibition", "value": "58%"}
{"SMILES": "COc1cc(OC)c2c(=O)cc(-c3ccccc3Br)oc2c1", "tested on": "HS27", "assay": "cell growth or viability, MTT", "conditions": "24 h", "quantity": "CC50", "value": "> 200 µM"}
{"SMILES": "C[C@@]12COCO[C@@H]1CC[C@]1(C)[C@@H]2CC[C@@H]2CN(Cc3ccc(F)cc3)[C@@H](C3=CCOC3=O)C[C@H]21", "tested on": "MRC5", "assay": "cell growth or viability, ATP luminescence", "conditions": "25 µM, 72 h", "quantity": "cell death", "value": "-4.3%"}
{"SMILES": "COc1cc(C)c(-c2c(C)cc(OC)c3c(=O)cc(-c4ccccc4Br)oc23)c2oc(-c3ccccc3Br)cc(=O)c12", "tested on": "HS27", "assay": "cell growth or viability, MTT", "conditions": "24 h", "quantity": "CC50", "value": "> 200 µM"}
{"SMILES": "CCCCOC(=O)N1CCN(C(=O)[C@H](CP(=O)(O)O)NC(=O)c2cc(N3CC[C@H](OC)C3)nc(-c3ccccc3)n2)CC1", "test system": "human, plasma", "conditions": "subcutaneous, 16 mg, 24 h, single dose", "quantity": "concentration", "value": "2.1 ng/mL"}
{"SMILES": "CN(CCC(=O)O)C(=O)c1ccc2c(c1)CC[C@@H]1[C@@H]2CC[C@]2(C)C(c3cncc(F)c3)=CC[C@@H]12", "tested on": "UDP-glucuronosyltransferase 2B4 (UGT2B4, Homo sapiens, UniProt P06133)", "assay": "enzyme activity, inhibitor", "quantity": "IC50", "value": "> 30 µM"}
{"SMILES": "COc1ccc(-c2cc(=O)c3c(OC)cc(OC)c(-c4c(OC)cc(OC)c5c(=O)cc(-c6ccc(OC)cc6)oc45)c3o2)cc1", "tested on": "HS27", "assay": "cell growth or viability, MTT", "conditions": "24 h", "quantity": "CC50", "value": "> 200 µM"}
{"SMILES": "C=C[C@H]1C[N@@]2CC[C@H]1C[C@@H]2[C@@H](O)c1ccnc2ccc(OC)cc12", "tested on": "SLC22A1", "assay": "transporter uptake, inhibitor", "test system": "MDCK-II", "conditions": "100 µM, 5 min", "quantity": "inhibition", "value": "77%"}
{"SMILES": "C=CCn1c(=O)c2cnc(Nc3ccc(N4CCN(C)CC4)cc3)nc2n1-c1cccc(C(C)(C)O)n1", "test system": "human, plasma", "conditions": "oral, 175 mg, 8 h, single dose", "quantity": "concentration", "value": "213 nM"}
